Assay results: ChEMBL document CHEMBL2407075, “Sulphonamido-quinoxalines: search for anticancer agent” (Eur J Med Chem, 2013)

Experiments:
Assay type in all cases: functional
HCT-15 [1] = experiment: Growth inhibition of human HCT15 cells at 10 uM after 48 hrs by sulforhodamine B assay; settings: HCT-15, 48 h, read-out: GI
How it was run: (§1)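 NCI-60 one-dose primary screen at a single 10 µM concentration. Cells in RPMI 1640 with 5% FBS, preincubated 24 h at 37 °C, 5% CO2. Drug exposure 48 h, then TCA fixation, SRB staining and absorbance at 515 nm. Percent growth calculated against time-zero and untreated control wells, then converted to percent growth inhibition.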

BT-549 = experiment: Growth inhibition of human BT549 cells assessed as cell growth at 10^-7 M after 48 hrs by sulforhodamine B assay; settings: BT-549, 48 h, read-out: Activity
How it was run: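 Five-dose NCI-60 run (0.01, 0.1, 1, 10 and 100 µM, as 10-fold dilutions from a DMSO stock made at 400× the top final level). Cells were grown in RPMI 1640 with 5% FBS and 2 mM glutamine and plated for 24 h. They were then exposed for 48 h at 37 °C and 5% CO2. TCA fixation was followed by SRB staining with A515 read-out. Percent growth was taken relative to time-zero and control plates.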

SK-MEL-5 = experiment: Growth inhibition of human SK-MEL-5 cells at 10 uM after 48 hrs by sulforhodamine B assay; settings: SK-MEL-5, 48 h, read-out: GI
How it was run: (§2)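 Single-dose screen at 10 µM across the NCI 60 panel. Cells in RPMI 1640 with 5% FBS and 2 mM L-glutamine, plated at 5000–40,000/well and preincubated 24 h at 37 °C, 5% CO2. Drug in DMSO, 48 h exposure. Fixed with TCA, stained with SRB, A515 read. Percent growth is taken relative to untreated control, and inhibition is 100 minus growth.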

SF-539 = experiment: Growth inhibition of human SF539 cells at 10 uM after 48 hrs by sulforhodamine B assay; settings: SF-539, 48 h, read-out: GI; how it was run: as §2
PC-3 = experiment: Growth inhibition of human PC3 cells at 10 uM after 48 hrs by sulforhodamine B assay; settings: PC-3, 48 h, read-out: GI; how it was run: as §2
Malme-3M = experiment: Growth inhibition of human MALME-3M cells at 10 uM after 48 hrs by sulforhodamine B assay; settings: read-out: GI; how it was run: as §2
ACHN = experiment: Growth inhibition of human ACHN cells at 10 uM after 48 hrs by sulforhodamine B assay; settings: read-out: GI
How it was run: (§3)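 Single-dose NCI-60 prescreen at 10 µM for 48 h at 37 °C and 5% CO2, using cells grown in RPMI 1640 with 5% FBS and 2 mM glutamine. Protein was measured by SRB after TCA fixation: 10% final for adherent lines, 16% for suspension lines. Absorbance was read at 515 nm. Percent growth inhibition was obtained by subtracting percent growth from 100.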

LOX IMVI = experiment: Growth inhibition of human LOXIMVI cells at 10 uM after 48 hrs by sulforhodamine B assay; settings: read-out: GI; how it was run: as §2
UACC-62 = experiment: Growth inhibition of human UACC62 cells at 10 uM after 48 hrs by sulforhodamine B assay; settings: UACC-62, 48 h, read-out: GI; how it was run: as §2
SF-268 = experiment: Growth inhibition of human SF268 cells at 10 uM after 48 hrs by sulforhodamine B assay; settings: SF-268, 48 h, read-out: GI; how it was run: as §2
HT-29 = experiment: Growth inhibition of human HT-29 cells at 10 uM after 48 hrs by sulforhodamine B assay; settings: HT-29, 48 h, read-out: GI; how it was run: as §1
UO-31 = experiment: Growth inhibition of human UO31 cells at 10 uM after 48 hrs by sulforhodamine B assay; settings: UO-31, 48 h, read-out: GI; how it was run: as §2
A498 = experiment: Growth inhibition of human A498 cells at 10 uM after 48 hrs by sulforhodamine B assay; settings: A498, 48 h, read-out: GI; how it was run: as §3
SR = experiment: Growth inhibition of human SR cells at 10 uM after 48 hrs by sulforhodamine B assay; settings: read-out: GI; how it was run: as §2
RPMI-8226 = experiment: Growth inhibition of human RPMI8226 cells at 10 uM after 48 hrs by sulforhodamine B assay; settings: RPMI-8226, 48 h, read-out: GI; how it was run: as §2
MCF7 = experiment: Growth inhibition of human MCF7 cells at 10 uM after 48 hrs by sulforhodamine B assay; settings: MCF7, 48 h, read-out: GI; how it was run: as §2
NCI-H460 = experiment: Growth inhibition of human NCI-H460 cells at 10 uM after 48 hrs by sulforhodamine B assay; settings: NCI-H460, 48 h, read-out: GI; how it was run: as §2
OVCAR-5 = experiment: Growth inhibition of human OVCAR5 cells at 10 uM after 48 hrs by sulforhodamine B assay; settings: OVCAR-5, 48 h, read-out: GI; how it was run: as §2
SN12C = experiment: Growth inhibition of human SN12C cells at 10 uM after 48 hrs by sulforhodamine B assay; settings: read-out: GI; how it was run: as §2
CCRF-CEM = experiment: Growth inhibition of human CCRF-CEM cells at 10 uM after 48 hrs by sulforhodamine B assay; settings: read-out: GI; how it was run: as §3
NCI-H23 = experiment: Growth inhibition of human NCI-H23 cells at 10 uM after 48 hrs by sulforhodamine B assay; settings: NCI-H23, 48 h, read-out: GI; how it was run: as §2
[2] = Growth inhibition of human HCC2998 cells at 10 uM after 48 hrs by sulforhodamine B assay; settings: HCC 2998, 48 h, read-out: GI; how it was run: as §1
HCT-15 [3] = experiment: Growth inhibition of human HCT15 cells assessed as cell growth at 10^-5 M after 48 hrs by sulforhodamine B assay; settings: HCT-15, 48 h, read-out: Activity
How it was run: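 Five-dose screen at NCI. Cells in RPMI 1640 with 5% FBS and 2 mM L-glutamine, seeded at 5000–40,000 cells/well and grown 24 h at 37 °C, 5% CO2 before dosing, with time-zero plates TCA-fixed. Drug diluted from DMSO stock to 0.01, 0.1, 1, 10 and 100 µM final, 48 h. Cells fixed with cold TCA (10% final), stained with 0.4% SRB and read at 515 nm. Percent growth from Tz, control and test absorbances; GI50, TGI and LC50 from dose-response curves.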

T47D = experiment: Growth inhibition of human T47D cells at 10 uM after 48 hrs by sulforhodamine B assay; settings: read-out: GI; how it was run: as §2
[4] = Growth inhibition of human NCI-ADR-RES cells at 10 uM after 48 hrs by sulforhodamine B assay; settings: read-out: GI; how it was run: as §2
OVCAR-3 = experiment: Growth inhibition of human OVCAR3 cells at 10 uM after 48 hrs by sulforhodamine B assay; settings: OVCAR-3, 48 h, read-out: GI; how it was run: as §2
SK-MEL-2 = experiment: Growth inhibition of human SK-MEL-2 cells at 10 uM after 48 hrs by sulforhodamine B assay; settings: SK-MEL-2, 48 h, read-out: GI; how it was run: as §2
KM12 = experiment: Growth inhibition of human KM12 cells at 10 uM after 48 hrs by sulforhodamine B assay; settings: KM12, 48 h, read-out: GI; how it was run: as §2
CAKI-1 = experiment: Growth inhibition of human CAKI-1 cells at 10 uM after 48 hrs by sulforhodamine B assay; settings: CAKI-1, 48 h, read-out: GI; how it was run: as §3

Row | Compound | inhibition of growth at 10 µM (HCT-15 [1]) [%] | growth at 0.1 µM (BT-549) [%] | inhibition of growth at 10 µM (SK-MEL-5) [%] | inhibition of growth at 10 µM (SF-539) [%] | inhibition of growth at 10 µM (PC-3) [%] | inhibition of growth at 10 µM (Malme-3M) [%] | inhibition of growth at 10 µM (ACHN) [%] | inhibition of growth at 10 µM (LOX IMVI) [%] | inhibition of growth at 10 µM (UACC-62) [%] | inhibition of growth at 10 µM (SF-268) [%] | inhibition of growth at 10 µM (HT-29) [%] | inhibition of growth at 10 µM (UO-31) [%] | inhibition of growth at 10 µM (A498) [%] | inhibition of growth at 10 µM (SR) [%] | inhibition of growth at 10 µM (RPMI-8226) [%] | inhibition of growth at 10 µM (MCF7) [%] | inhibition of growth at 10 µM (NCI-H460) [%] | inhibition of growth at 10 µM (OVCAR-5) [%] | inhibition of growth at 10 µM (SN12C) [%] | inhibition of growth at 10 µM (CCRF-CEM) [%] | also measured
1 | O=S(=O)(Nc1ccc(Cl)cc1)c1ccc2nc(-c3ccccc3)c(-c3ccccc3)nc2c1 | 44.7 | 81 | 74 | 25.9 | 60 | 6.64 | 23.9 | 38.4 | 30.6 | 14.1 | 70.4 | 29.2 | 44.3 | 88.1 | 86 | 47.7 | 47.1 | 18.3 | 26.9 | 61.9 | inhibition of growth at 10 µM (NCI-H23): 26.6%; inhibition of growth at 10 µM [2]: 37.9%; growth at 10 µM (HCT-15 [3]): 3%; inhibition of growth at 10 µM (T47D): 72.1%; inhibition of growth at 10 µM [4]: 55.2%; inhibition of growth at 10 µM (OVCAR-3): 28.8%; inhibition of growth at 10 µM (SK-MEL-2): 23.9%; inhibition of growth at 10 µM (KM12): 38.7%; inhibition of growth at 10 µM (CAKI-1): 33.9%
2 | O=S(=O)(Nc1ccccn1)c1ccc2nc(-c3ccccc3)c(-c3ccccc3)nc2c1 | 62.4 | 81 | -6.25 | 61.9 | 72.2 | 32.9 | 34.3 | 63.3 | 41.1 | 27.6 | 81.7 | 45.2 | 70.2 | -3.25 | 89.9 | 65.9 | 63.4 | 24.3 | 38.5 | 70.7 | inhibition of growth at 10 µM (NCI-H23): 46.5%; inhibition of growth at 10 µM [2]: 60.6%; growth at 10 µM (HCT-15 [3]): 3%; inhibition of growth at 10 µM (T47D): 81.1%; inhibition of growth at 10 µM [4]: 73.2%; inhibition of growth at 10 µM (OVCAR-3): 48.9%; inhibition of growth at 10 µM (SK-MEL-2): 39.3%; inhibition of growth at 10 µM (KM12): 61.5%; inhibition of growth at 10 µM (CAKI-1): 54.1%
